# Screening data from PubChem.
# TNAP inh hiacc = human TNAP enzyme inhibitors, primary screen, biochemical, luminescent, high phosphate acceptor level, uHTS | inhibition, % at 20 µM | purified TNAP, CDP-star luminescence, 1 M DEA | hit rate 0.03% among 200,000 | Alkaline phosphatase, tissue-nonspecific isozyme (Homo sapiens), P05186;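 active = over 50% inhibition of tissue-nonspecific alkaline phosphatase at 20 µM in the single-dose screen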;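 also: plate controls were DMSO wells for no effect and EDTA-quenched wells as full inhibition for full effect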
# TNAP inh no acc = human TNAP enzyme inhibitors, primary screen, biochemical, luminescent, no phosphate acceptor, uHTS; Alkaline phosphatase, tissue-nonspecific isozyme (Homo sapiens), P05186; purified TNAP, CDP-star luminescence, 30 min; inhibition, % at 20 µM; hit rate 0.26% among 200,000; AID 1012, 2008;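 active = tissue-nonspecific alkaline phosphatase inhibition above about 50% at 20 µM in the single-dose screen, limit read from the data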;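 also: 0% = DMSO negative control and 100% = EDTA positive control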
# TNAP act hi DEA = TNAP activators at high phosphate acceptor level, primary screen, biochemical, luminescence, uHTS | purified TNAP, CDP-star luminescence, 1 M DEA, 30 min; hits give high values; 0 = EDTA background, 1 = DMSO-only activity | Alkaline phosphatase, tissue-nonspecific isozyme (Homo sapiens), P05186 | activation factor at 20 µM | AID 1136, 2008 | 200,000 tested, under 10 active;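 active = activation factor at least 2 at 20 µM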
#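 Dosing: 20 µM single point. System: human TNAP. Amount: TNAP 1/800 final. Incubation: 30 min, room temperature. Read-out: TNAP activation factor scaled between EDTA and DMSO control wells. Signal: luminescence from CDP-star hydrolysis. Medium: 1 M DEA, pH 9.8, Mg2+, Zn2+. Control set: EDTA negative control, DMSO positive control.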
# CHT allo act = CHT positive allosteric modulators, primary screen, cell-based, membrane potential dye, choline EC20. High affinity choline transporter 1 (Homo sapiens), Q9GZV3. CHT-expressing cells; hits give high values; LV-AA mutant CHT in HEK293 cells. B-score at 10 µM. hit rate 0.49% among 310,000;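 active = initial fluorescence not abnormally high and integrated response B-score, plate-corrected, over 3 SD above library mean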
# Target sequence (Q9GZV3 whole entry, looked up): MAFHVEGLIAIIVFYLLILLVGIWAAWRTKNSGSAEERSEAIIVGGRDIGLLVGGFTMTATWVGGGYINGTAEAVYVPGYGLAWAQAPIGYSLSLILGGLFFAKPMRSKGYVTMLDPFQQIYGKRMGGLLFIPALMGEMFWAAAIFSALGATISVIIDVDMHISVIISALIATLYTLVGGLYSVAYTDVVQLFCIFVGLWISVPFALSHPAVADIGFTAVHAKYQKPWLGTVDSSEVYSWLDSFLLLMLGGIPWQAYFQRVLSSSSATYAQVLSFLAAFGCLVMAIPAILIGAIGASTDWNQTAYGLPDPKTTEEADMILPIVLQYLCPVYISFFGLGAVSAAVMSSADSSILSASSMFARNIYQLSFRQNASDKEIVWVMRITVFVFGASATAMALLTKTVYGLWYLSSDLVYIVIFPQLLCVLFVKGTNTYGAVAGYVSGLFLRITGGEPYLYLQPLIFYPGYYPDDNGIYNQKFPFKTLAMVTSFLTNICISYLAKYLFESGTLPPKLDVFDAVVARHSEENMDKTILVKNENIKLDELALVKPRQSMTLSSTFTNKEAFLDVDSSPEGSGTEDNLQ
# CHT block = inhibitors of human choline transporter CHT | CHT-expressing cells, membrane potential dye, choline response; hits give low values | High affinity choline transporter 1 (Homo sapiens), Q9GZV3 | AID 488975, 2010 | B-score at 10 µM | hit rate 0.86% among 310,000;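 active = B-score over 3 SD under the library average, and starting fluorescence ratio not unusually high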;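 also: choline stimulus applied at its EC90 after an EC20 pre-addition; B-score computed on integrated fluorescence ratio after choline addition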
# ABCB6 inh MLPCN = ABCB6 transporter inhibitors, primary screen, K562-ABCB6 cells, flow cytometry, MLPCN library; fluorescence ratio to DMSO, % at 10 µM; K562-ABCB6 porphyrin accumulation, 1 h; hits give low values; ATP-binding cassette sub-family B member 6 (Homo sapiens), Q9NP58; hit rate 0.19% among 360,000; AID 602162, 2011;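 active = fluorescence ratio to DMSO below 75%, the collection mean minus 3 SD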;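 also: signal is porphyrin accumulated inside mitochondria; 100% equals median channel fluorescence of DMSO control wells; lower ratio means ABCB6 inhibition with less porphyrin fluorescence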
# CHT block conf = CHT inhibitors, confirmation, cell-based, membrane potential dye, duplicate. shares compounds with CHT block. CHT-expressing cells, choline membrane potential dye; LV-to-AA substituted CHT, HEK293 cells. CHT activity remaining % of control (hits give low values), % at 10 µM. hit rate 70% among 2,400;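 active = choline transporter activity left, mean of duplicates at 10 µM, below buffer-only control mean minus 3 SD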;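 also: depolarization triggered by choline at its EC90 following an EC20 pre-addition; 0% = hemicholinium-3 full block and 100% = buffer-only control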
# HEK293 CHT ctr = membrane potential effects in parental HEK293, counter-screen for CHT inhibitor project, cell-based, membrane potential dye. shares compounds with CHT block. choline response; active = decrease or increase beyond buffer ±3SD. membrane potential ratio readout (active if shifted either direction beyond buffer ±3SD; no single direction) at 10 µM. hit rate 4% among 2,400. AID 493222, 2011;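 also: parental cells lack the transporter so any hit is non-specific; ratio is peak minus trough fluorescence over baseline after EC90 choline challenge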
# * = called active by the depositor; i = inactive; . = no result shown. Only some compounds are listed: those with a hit (about 1.4% of all), similar ones and a draw of the others.
SMILES,TNAP inh hiacc,TNAP inh no acc,TNAP act hi DEA,CHT allo act,CHT block,ABCB6 inh MLPCN,CHT block conf,HEK293 CHT ctr
c1ccc(-c2ccnc3ncnn23)nc1,2,-2,1,i,i,103,.,.
COc1ccc(C2=Nn3c(nnc3C3CCCCC3)SC2)cc1OC,-1,-15,1,i,-6.8*,100,52%*,i
O=c1c2ccccc2sc2ccccc12,.,.,.,.,.,104,.,.
CN1CCCN(C(=O)c2cc(-c3ccc(Cl)c(Cl)c3Cl)nc3ccccc23)CC1,-4,-10,1,i,-8*,96,i,i
COc1ccc2c(c1)c(C(=O)N/N=C/c1ccc(O)c(O)c1)c(C)n2C,1,56*,1,i,i,95,.,.
COC(=O)C1CN(C(=O)C(C)Oc2ccccc2Cl)c2ccccc2O1 (configuration not stated),.,.,.,i,-5.2*,95,71%*,i
COC(=O)[C@@H]1C[C@@H]2CC[C@@H](O)C[C@@H]2N1Cc1ccccc1OS(=O)(=O)c1ccc(C)cc1,.,.,.,i,i,117,.,.
Cc1cccc(N2CCN(C(=O)c3ccc(NS(=O)(=O)c4ccc5[nH]c(=O)[nH]c5c4)cc3)CC2)c1C,.,.,.,i,-5.1*,93,i,i
COC(=O)Cn1c(CN2CCN(c3ccc(F)cc3)CC2)nc2c1c(=O)n(C)c(=O)n2C,-3,-8,1,i,-11*,95,-12%*,i
O=[N+]([O-])/C(C(=C(Cl)Cl)N1CCN(Cc2ccccc2)CC1)=C1\NCCN1Cc1ccc(Cl)nc1,-5,-11,1,i,-13*,103,4.7%*,i
Cc1ccc(C(=O)Nc2ncc([N+](=O)[O-])s2)cc1,.,.,.,i,-5.9*,98,56%*,i
COc1cc2c(cc1OC)C(c1ccc3c(c1)Cc1ccccc1-3)OC(=O)C2 (configuration not stated),.,.,.,.,.,93,.,.
O=C1CC2C(CC(OC(=O)c3ccc(-c4ccccc4)cc3)C2CO)O1 (configuration not stated),4,-1,1,i,i,98,.,.
CCOCCCNC(=O)c1ccc(N2CCCC2)c(NS(=O)(=O)c2ccc(C)cc2)c1,0,-5,1,i,i,96,.,.
CC1=NC(C)(C)Cc2ccccc21,1,-6,1,i,-10*,99,20%*,i
CC(C)CNC(=O)c1ccccc1N(Cc1ccccc1)S(C)(=O)=O,.,.,.,i,i,92,.,.
Cc1cccc(C)c1NC(=O)CSc1cc(C(=O)c2nccn2C)c2ccccc2n1,-2,-9,1,i,-9.5*,99,i,i
CCN1CCC(Nc2ccnc3cc(Cl)ccc23)CC1,.,.,.,i,-6.6*,103,i,4.2*
CC1(C)CCCN(C(=O)c2ccc3c(c2NCCO)C(=O)c2ccccc2C3=O)C1,28,25,0.7,i,-7.2*,119,42%*,2.6*
COc1ccc(Cc2nnc(SCC(=O)N3CCCCC3)o2)cc1,-1,-3,1,i,i,101,.,.
CCCCNC(=O)Nc1c(C(=O)OC)[nH]c2ccc(C)cc12,-3,-8,1,i,-6.9*,94,i,i
Cc1ccc(C(C)C)c(OCC(=O)NS(=O)(=O)c2ccc(Cl)cc2)c1,.,.,.,i,-6.4*,98,14%*,i
COC(=O)c1sc(NC(=S)NNC(=O)c2c(Br)c(C)nn2C)c(C(=O)OC)c1C,.,.,.,i,-5.6*,104,i,i
CC(=O)c1ccc(NC(=S)Nc2ccc3[nH]c(=O)[nH]c3c2)cc1,-3,-10,1,i,i,98,.,.
CC(/C=C1\SC(=S)N(NC(=O)c2ccc(C)cc2)C1=O)=C\c1ccccc1,8,2,0.9,i,i,91,.,.
SMILES,TNAP inh hiacc,TNAP inh no acc,TNAP act hi DEA,CHT allo act,CHT block,ABCB6 inh MLPCN,CHT block conf,HEK293 CHT ctr
O=C(NCCOc1ccc(F)cc1)C1CCC(=O)N(CCc2ccccn2)C1 (configuration not stated),.,.,.,i,i,98,.,.
O=C(CCc1ccccc1O)NC1CCCc2ccccc21 (configuration not stated),.,.,.,i,-6.2*,98,i,i
COc1ccccc1N1CCN(C(=O)C2CCCN(c3ncnc4c3nc3n4CCCCC3)C2)CC1 (configuration not stated),.,.,.,i,i,98,.,.
O=C(c1cccc([N+](=O)[O-])c1)N1CCN(c2cccc(Cl)c2)CC1,-3,-4,1,i,i,98,.,.
O=C1Nc2c(c(=O)[nH]c(=O)n2-c2ccc(F)cc2)C1(NS(=O)(=O)c1ccccc1)C(F)(F)F (configuration not stated),.,.,.,i,i,100,.,.
CCN(Cc1ccncc1)C(=O)c1cc(COc2ccc(F)cc2Cl)on1,.,.,.,i,-5.7*,88,49%*,i
COc1ccc(CCNc2nc(-c3ccc(O)cc3)cs2)cc1OC,.,.,.,i,-5*,98,i,i
O=C(C1=C[C@@H](c2ccccc2)C[C@@H](OCCCCO)O1)N1CCOCC1,-5,1,1.1,i,-10*,98,i,i
Cc1cccc(C)c1-n1nnnc1C(c1ccnc2ccccc12)N(C)Cc1ccc(Cl)c(Cl)c1 (configuration not stated),.,.,.,.,.,87,.,.
Cc1c(CN2CCC(CO)(Cc3cccc(C(F)(F)F)c3)CC2)c2ccccc2n1C,-6,-5,1.1,i,i,98,.,.
Cc1ccc(S(=O)(=O)Nc2cc(C(=O)NCCN(C)C)ccc2N2CCCCC2)cc1,4,-6,1,i,-15*,97,19%*,3.2*
COc1cc(C)c(Br)cc1S(=O)(=O)N1CCCC1,-3,-6,1,i,-5.1*,107,i,i
